Assay [1] has as its system Rattus norvegicus. Kind of assay: Antiallergic activity after intravenous administration using rat reaginic passive cutaneous anaphylaxis (PCA) test. In kind it is functional. To be noted: for ED50: Rattus norvegicus, iv, read-out: ID50 (the source's name). The essentials:
(§1)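 Inhibition in the rat reaginic PCA test after dosing; significance of each value judged by Student's t test.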

Assay [2] has as its system Rattus norvegicus. Kind of assay: Antiallergic activity after os administration using rat reaginic passive cutaneous anaphylaxis (PCA) test. In kind it is functional. To be noted: for ED50: read-out: ID50 (the source's name). The essentials: as §1
Assay [3] concerns Rattus norvegicus. Kind of assay: Antiallergic activity after iv administration using rat reaginic passive cutaneous anaphylaxis (PCA) test;ins means insoluble.
In assay [4] the test system is Rattus norvegicus. Kind of assay: Antiallergic activity after iv administration using rat reaginic passive cutaneous anaphylaxis (PCA) test;Compound is toxic at 100 umol/kg.
In assay [5] the test system is Rattus norvegicus. Kind of assay: Antiallergic activity after os administration using rat reaginic passive cutaneous anaphylaxis (PCA) test; insignificant activity; per os 10e3 umol/kg exhibited 31% protection. The class given is functional.

Some results are limits rather than exact numbers.

With `CC1CCCc2ncc(C(=O)O)c(=O)n21` (stereo unspecified), the ED50 in assay [1] was 240 µmol/kg.
With `CC1CC=C(Nc2cccc(F)c2)c2ncc(C(=O)O)c(=O)n21` (stereo unspecified), the ED50 in assay [1] amounted to 1.4 µmol/kg.
As to `CC1CC=C(Nc2ccc(C(=O)O)cc2)c2ncc(C(=O)O)c(=O)n21` (stereo unspecified), the ED50 was found to be 3.5 µmol/kg in assay [1] and 277 µmol/kg in assay [2].
`C[C@H]1CC=C(Nc2ccccc2)c2ncc(C(=O)O)c(=O)n21`: the ED50 in assay [1] is 1.2 µmol/kg.
Same read-out and setting: for `CC1CC=C(Nc2ccccc2C(=O)O)c2ncc(C(=O)O)c(=O)n21` (stereo unspecified) the value was 0.66 µmol/kg; for `CCc1nc2n(c(=O)c1C(=O)O)C(C)CC/C2=N\O` (stereo unspecified), greater than 100 µmol/kg; for `Cc1ccccc1NC1=CCC(C)n2c1ncc(C(=O)O)c2=O` (stereo unspecified), 5.4 µmol/kg.
The same measure, in the same setting: for `CC1CCC(C(=O)Nc2ccccc2)c2ncc(C(=O)O)c(=O)n21` (stereo unspecified) the value was 0.56 µmol/kg.
Regarding `CC1CC=C(Nc2ccc3ccccc3c2)c2ncc(C(=O)O)c(=O)n21` (stereo unspecified), the ED50 in assay [2] came out at 30.8 µmol/kg.
With `CC1CCC(/C(S)=N/c2ccccc2)c2ncc(C(=O)O)c(=O)n21` (stereo unspecified), the ED50 in assay [1] is 9.1 µmol/kg.
For the compound `CCO/N=C1\CCC(C)n2c1ncc(C(=O)OCC)c2=O` (stereo unspecified), the ED50 in assay [1] was determined as 41.2 µmol/kg.
Still for that read-out and setting: next, `CCOC(=O)c1cnc2n(c1=O)C(C)CC/C2=N\O` (stereo unspecified): 100 µmol/kg.
Turning to `CC1CCC(Nc2ccccc2)c2ncc(C(=O)O)c(=O)n21` (stereo unspecified), the ID50 result in assay [3] is on record as “Insoluble”.
`CC1CC=C(Nc2ccccc2)c2ncc(C(=O)O)c(=O)n21` (stereo unspecified): the ED50 in assay [1] came out at 2.1 µmol/kg.
The compound `CC1CC=C(Nc2cccc(Br)c2)c2ncc(C(=O)O)c(=O)n21` (stereo unspecified) gave an ID50 in assay [4] of 10 µmol/kg.
With `CC(=O)c1cccc(NC2=CCC(C)n3c2ncc(C(=O)O)c3=O)c1` (stereo unspecified), the ED50 in assay [1] came out at 0.36 µmol/kg.
Same read-out and setting: for `Cc1cccc(NC2=CCC(C)n3c2ncc(C(=O)O)c3=O)c1` (stereo unspecified) the value was 0.74 µmol/kg; for `CCO/N=C1\CCC(C)n2c1ncc(C(=O)O)c2=O` (stereo unspecified), 24.3 µmol/kg; for `CC1CC/C(=N\O)c2ncc(C(=O)O)c(=O)n21` (stereo unspecified), 19.4 µmol/kg.
Regarding `CC1CCC(=NNc2ccccc2)c2ncc(C(=O)O)c(=O)n21` (stereo in doubt; 2), the ED50 in assay [1] came out at 0.6 µmol/kg.
Consider `CC1CCC(C(=O)N(C)C)c2ncc(C(=O)O)c(=O)n21` (stereo unspecified), for which the ID50 entry in assay [3] is recorded as “Insoluble”.
In the case of `CCOC(=O)c1cnc2n(c1=O)C(C)CCC2C(=O)Nc1ccccc1` (stereo unspecified), the Activity in assay [5] is reported as 31%.
As to `CC1CCC(=NNc2ccccc2)c2ncc(C(=O)O)c(=O)n21` (stereo in doubt), the ID50 in assay [1] turned out to be 0.3 µM/kg.
Turning to `CC1CC/C(=N\N)c2ncc(C(=O)O)c(=O)n21` (stereo unspecified), the ED50 in assay [1] was determined as 42 µmol/kg.
`CC1CC=C(Nc2cccc(I)c2)c2ncc(C(=O)O)c(=O)n21` (stereo unspecified) gave an ID50 in assay [4] of 10 µmol/kg.
`CC1CCC(/C=N/c2ccccc2)=C2NC=C(C(=O)O)C(=O)N21` (stereo unspecified) came in with an Activity in assay [2] of 47%.
Turning to `Cc1nc2n(c(=O)c1C(=O)O)C(C)CC/C2=N\O` (stereo unspecified), the ED50 in assay [1] was greater than 100 µmol/kg.
Consider `CC1CC=C(Nc2ccc(O)cc2)c2ncc(C(=O)O)c(=O)n21` (stereo unspecified), for which the ED50 was 2.93 µmol/kg in assay [1] and 100 µmol/kg in assay [2].
Take `CC1CC=C(N(C)c2ccccc2)c2ncc(C(=O)O)c(=O)n21` (stereo unspecified): in assay [1], the ED50 is greater than 100 µmol/kg.
On the same count and under the same terms, next, `O=C(O)c1cc(=O)c2c(OCC(O)COc3cccc4oc(C(=O)O)cc(=O)c34)cccc2o1` [CROMOLYN SODIUM]: 1 µmol/kg.
The same measure, in the same setting: next, `CC1CC=C(Nc2ccc(F)cc2)c2ncc(C(=O)O)c(=O)n21` (stereo unspecified): 8.6 µmol/kg.
For the compound `CC1CC=C(Nc2cccc(C(=O)O)c2)c2ncc(C(=O)O)c(=O)n21` (stereo unspecified), the ED50 came to 0.62 µmol/kg in assay [1] and 92.6 µmol/kg in assay [2].
For `C[C@@H]1CC=C(Nc2ccccc2)c2ncc(C(=O)O)c(=O)n21`, the ED50 in assay [1] turned out to be 100 µmol/kg.

For the origin of these results see ChEMBL document CHEMBL1122377, “Nitrogen bridgehead compounds. 38. New antiallergic 4H-pyrido[1,2-a]pyrimidin-4-ones. 3” (1983).
